Screening results (PubChem BioAssay)
Only a selection was taken, and hits are over-represented in it overall.
Lung fibro prol: blocks proliferation of human lung fibroblasts. actives 1.1% (n = 85,000). LL 47 human lung fibroblast viability, ATP luminescence; hits give low values. AID 719. viability, % at 10 µM;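 active = viability at or below 50% in the single dose screen; inactive = viability above 50%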;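 also: compound exposure lasted 72 h before the ATP readout; 100% = median luminescence of untreated cell-only wells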
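Times – overnight cell rest, 72 h compound treatment at 37 °C · Test system – human lung fibroblast line LL 47, low passage · Amount – 1,150 cells in each well · Controls – cell-only wells, no compound · Doses – 0.1% DMSO in all compound wells · Measured by – CellTiter-Glo luminescence · Buffer or medium – IMEM plus 15% FBS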
PTEN del growth: suppresses growth of cells with PTEN deletion. HCT116 PTEN-null viability, CellTiter-Glo, 60 h; hits give low values. viability, % at 10 µM. actives 1.2% (n = 140,000);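 active = viability at or below a set limit, 4 SD under the median of all tested compounds, cut at about 3.7% in these data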;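 also: PTEN knockout HCT116 line with beta catenin targeted HCT116 as companion control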
H69AR growth 86K: blocks growth of human H69AR lung tumor cells; H69AR lung tumor viability, ATP luminescence, 72 h; hits give low values; AID 598; actives 6% (n = 85,000); viability, % at 10 µM;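 active = viability at or below 40%; inactive = viability above 40%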;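 also: multidrug resistant small cell line overexpressing MRP-1 efflux transporter; 100% = mean luminescence of untreated control wells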
HUVEC prolif 384: inhibitors of human endothelial cell proliferation. actives 1.1% (n = 86,000). viability, % at 10 µM (by protocol). HUVEC proliferation, CellTiter-Glo luminescence, 72 h; hits give low values;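 active = viability at or below 30%; inactive = viability above 30%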;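 also: 100% = median luminescence of DMSO-only cell control wells on each plate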
HCT116 bCat-KO: beta-catenin-lacking colon tumor cell growth suppression; HCT116 beta-catenin knockout viability, CellTiter-Glo, 60 h; hits give low values; viability, % at 10 µM; actives 1.5% (n = 140,000); AID 818;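 active = viability at or under a set limit, the compound median less 4 SD, cut at about 6% in these data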;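 also: 0% = Hyamine 1622 control at 20 µM and 100% = untreated cell control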
* marks the source's active call; other numbers are inactive results.

`CCC(=O)N1CCN(c2cc3c(cc2F)c(=O)c(C(=O)O)cn3CC)CC1` gave Lung fibro prol 101, H69AR growth 86K 100 and HUVEC prolif 384 96.
Screening Cc1cccc(C)c1NS(=O)(=O)c1ccc(NC(=O)c2ccc(Cl)c([N+](=O)[O-])c2)cc1 returned PTEN del growth 3.3* and HCT116 bCat-KO 1.9*.
Cc1ccc(C2C(C#N)=C(N)Oc3c2sc2ccccc32)o1 (stereo unspecified) was read as Lung fibro prol 58, PTEN del growth 72, H69AR growth 86K 13*, HUVEC prolif 384 41 and HCT116 bCat-KO 69.
Screening CCN(CC)S(=O)(=O)c1cc(NC(=O)C(C)OC(=O)c2[nH]c(C)c(C(C)=O)c2C)ccc1C (stereo unspecified) returned PTEN del growth 82 and HCT116 bCat-KO 64.
CCn1cc(C(=O)NCc2ccc(Cl)cc2)c(=O)c2cc(S(=O)(=O)N3CCOCC3)ccc21 was read as Lung fibro prol 90, PTEN del growth 63, H69AR growth 86K 30*, HUVEC prolif 384 86 and HCT116 bCat-KO 68.
Screening Cc1ccc(-c2nnc(-c3ccc(NC(=O)Cc4cccs4)cc3)o2)cc1 returned PTEN del growth 1.4* and HCT116 bCat-KO 1.2*.
`COC(=O)/C=C/S(=O)(=O)c1ccc(NC(C)=O)cc1` gave PTEN del growth 86, H69AR growth 86K 1.0*, HUVEC prolif 384 80 and HCT116 bCat-KO 97.
Screening CC(=O)OC1COC(N2CCc3cc(Br)c([N+](=O)[O-])cc32)C(OC(C)=O)C1OC(C)=O (stereo unspecified) returned PTEN del growth 94 and HCT116 bCat-KO 101.
For O=C(/C=C/c1cc([N+](=O)[O-])ccc1OC(F)F)Nc1cccc(OC(F)F)c1 the results were PTEN del growth 98 and HCT116 bCat-KO 92.
For COc1cc(NC(=O)Cn2c(=O)n(-c3cccc(C)c3)c(=O)c3c(C)c(C)sc32)cc(OC)c1 the results were PTEN del growth 63 and HCT116 bCat-KO 90.
CCOC(=O)c1ccc2nc(NC(=O)c3cccs3)sc2c1 was read as Lung fibro prol 88, PTEN del growth 69, H69AR growth 86K 38*, HUVEC prolif 384 75 and HCT116 bCat-KO 74.
`CCOc1ccc2[nH]c(=O)c(CN(Cc3cccs3)Cc3nnnn3C(C)(C)CC)cc2c1` gave Lung fibro prol 91, PTEN del growth 21, H69AR growth 86K 28*, HUVEC prolif 384 83 and HCT116 bCat-KO 24.
`CCOC(=O)c1c(C)[nH]c(C=C2C(=O)CCCC2=O)c1O` gave PTEN del growth 92 and HCT116 bCat-KO 91.
For Cc1ccc(S(=O)(=O)c2c(C)nn(C(C)(C)C)c2OC(=O)c2cccs2)cc1 the results were Lung fibro prol 101, PTEN del growth 74, H69AR growth 86K 110, HUVEC prolif 384 12* and HCT116 bCat-KO 78.
COc1ccc(CCC(=O)NCCCNC(=O)CCc2ccc(OC)cc2)cc1 was read as PTEN del growth 101 and HCT116 bCat-KO 108.
`CCOC(=O)C(C(=O)OCC)C(Nc1ccc(Br)cc1)c1ccccc1` (stereo unspecified) gave PTEN del growth 1.5* and HCT116 bCat-KO 1.5*.
Screening CCOc1ccc(OCCOCCNCCOC)cc1 returned PTEN del growth 98 and HCT116 bCat-KO 93.
For CC(C)c1ccc(/C=C(\c2nc3ccccc3[nH]2)S(=O)(=O)c2ccccc2)cc1 the results were PTEN del growth 1.9* and HCT116 bCat-KO 1.8*.
`Cc1sc(NC(=O)CSc2nnc(COc3ccc(Cl)cc3)n2C)c(C#N)c1C` gave Lung fibro prol 87, PTEN del growth 85, H69AR growth 86K 31*, HUVEC prolif 384 60 and HCT116 bCat-KO 77.
`CSc1ccc(/C=N/NC(=O)CNc2cccc3ccccc23)cc1` gave PTEN del growth 92 and HCT116 bCat-KO 93.
Screening COC(=O)c1[nH]c2ccc(Br)cc2c1NC(=O)CN1CCCc2ccccc21 returned Lung fibro prol 75, PTEN del growth 48, H69AR growth 86K 21*, HUVEC prolif 384 64 and HCT116 bCat-KO 41.
`O=C(Nc1cccc(S(=O)(=O)Nc2ccccc2Cl)c1)c1ccc(N2CCCC2)c([N+](=O)[O-])c1` gave PTEN del growth 90 and HCT116 bCat-KO 95.
CN1CCN(S(=O)(=O)c2ccc(Sc3nnc(-c4cccs4)n3-c3ccccc3)nc2)CC1 was read as Lung fibro prol 88, PTEN del growth 76, H69AR growth 86K 79, HUVEC prolif 384 99 and HCT116 bCat-KO 79.
